G6PDH CS = counter-screen for G6PDH assay hits: L. mesenteroides G6PDH inhibition | Purified L. mesenteroides G6PDH, diaphorase/resazurin coupled fluorescence, 45 min | 200,000 compounds, 0.12% hits | inhibition, % at 5 µM
Diaphorase act = counter-screen for diaphorase-based assays: diaphorase activators and chemical reducers; Diaphorase/resazurin coupled assay, resorufin fluorescence, 16 min; hits give high values; 1 = vehicle wells, 0 = NADH-free wells; activation factor at 20 µM; 190,000 compounds, 0.005% hits; AID 1229;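 active means diaphorase activity raised at least twofold by the compound at 20 µM; inactive means activation factor below 2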
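Test system: Clostridium kluyveri diaphorase, purified enzyme. Buffer or medium: 50 mM HEPES pH 7.4 buffer plus MgCl2 and Tween 20. Also added: 0.114 mM NADH and 0.1 mM resazurin, final amounts. Dosing: compound 20 µM once, DMSO 1%. Schedule: 16 min enzyme reaction, ambient temperature. Detection: fluorescence of resorufin, 544 nm excitation, 590 nm emission.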
Diaphorase inh = inhibits diaphorase or chemically oxidizes, flagging diaphorase assay artifacts | inhibition, % at 20 µM | 190,000 compounds, 0.69% hits | diaphorase resazurin-to-resorufin fluorescence, NADH, 16 min; bacterial (C. kluyveri) enzyme, not human;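 active means primary screen inhibition at 20 µM above a set limit, cut at about 50% in these data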;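 further: plate controls were DMSO with full reaction for no effect and wells lacking NADH for full effect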
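System: Diaphorase enzyme from Clostridium kluyveri | Amount: Enzyme working solution with 0.14 U/mL diaphorase | Benchmarks: No-NADH positive control and DMSO neutral control | Signal: Fluorescence of resorufin formed from resazurin, Ex 544/Em 590 nm | Schedule: 16-min room-temperature incubation before reading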
WT yeast gro inh = growth inhibition of WT yeast, mitochondrial fusion screen; mitochondrial fusion phenotypic screen, WT strain; inhibition, % at 10 µM; 190,000 compounds, 2.1% hits; AID 1362; in the data active means inhibition above about 58%; tested in S. cerevisiae
L major viab = Leishmania major promastigote growth inhibition. Leishmania major promastigotes, resazurin fluorescence viability. inhibition, % at 10 µM. 200,000 compounds, 9% hits. AID 1063;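 further: promastigotes grown with compound for 44 hours at 28 °C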
The depositor's hits bear a star; nt = no result shown. In the library only some 11% were active in any assay of this set; here they are far more common. Unless noted, no stated cut-off is given here; in the data, active means inhibition above about 50%; inactive means the rest.

SMILES	G6PDH CS	Diaphorase act	Diaphorase inh	WT yeast gro inh	L major viab
O=C(NCc1ccco1)C1CC(=O)N(c2ccc(O)cc2)C1 (centres undefined)	6	0.9	6	6	-5
COC(=O)c1cc(NC(=S)Nc2cc(Cl)cc(Cl)c2)cc(C(=O)OC)c1	-4	0.9	14	77*	7
COc1cccc(/C=C/C(=O)c2ccc[nH]2)c1	3	0.9	6	1	100*
Cc1ccc(Oc2ncc(CN3CCOCC3)s2)cc1	6	1.1	-5	-28	77*
S=C(NCc1ccccc1)NC1CCCc2ccccc21 (centres undefined)	-4	0.9	10	72*	23
CCOC(=O)c1c(NC(=O)C2COc3ccccc3O2)sc2c1CCN(Cc1ccccc1)C2 (centres undefined)	-20	1	-3	21	58*
O=C(Nc1ccc2c(c1)OCO2)C1CCN(S(=O)(=O)Cc2ccccc2)CC1	12	0.8	20	5	-4
CC(C)S(=O)(=O)N1CCCC(C(=O)c2cccc(Cl)c2)C1 (centres undefined)	12	0.9	7	15	4
COc1ccc(CC2(CO)CCN(Cc3cnn(C)c3C)CC2)cc1	6	0.9	13	-10	-4
C/C(=N\NC(=O)Cc1ccc(F)cc1)c1ccc(O)cc1	14	1	1	-7	-7
CCOc1cc(N2CCOCC2)c(OCC)cc1NC(=O)C(NC(=O)c1ccco1)C(C)C (centres undefined)	4	0.7	30	12	28
C=CCNCCCOc1ccc(C)cc1Br	-5	0.9	8	16	94*
CCOc1cc(/C=N/O)ccc1OCc1ccc(C)cc1	-3	0.8	21	-26	61*
COc1ccc(C(=O)C[n+]2ccc3c(c2)nnn3-c2ccccc2)cc1	5	0.9	7	6	27
COc1cc(C)ccc1OCCCOc1cc(C)ccc1Cl	nt	nt	nt	nt	4
CCOC(=O)Cn1cc(/C=C/[N+](=O)[O-])c2ccccc21	17	1	4	44	36
Cn1c(C23CC4CC(CC(C4)C2)C3)n[nH]c1=S	5	0.9	13	8	8
Cc1cc(CNC(=O)CC2C(=O)NCCN2Cc2ccccc2C(F)(F)F)on1 (centres undefined)	9	0.8	23	-7	8
CC(C)c1cc(C(=O)N2CCN(C(c3ccccc3)c3ccccc3)CC2)no1	10	0.8	19	57	-2
Cc1cc(CN(C)Cc2ccc(OCC(O)CN(C)Cc3ccccc3)cc2)on1 (centres undefined)	13	1.2	-16	5	88*
O=C(CCCCCCC(=O)c1ccccc1)c1ccccc1	7	1.1	-8	-10	4
CCC1(CC)Cc2ccccc2C2=C(C(=O)N3CCCCC3)C(=O)C(=O)N21	34	0.8	17	-3	-5
CCSC1=C(C#N)C(c2cccs2)C(C(=O)OC)=C(C)N1 (centres undefined)	5	0.8	25	6	24
O=C(OC(c1ccc(NS(=O)(=O)c2ccccc2)cc1)(C(F)(F)F)C(F)(F)F)c1ccccc1	5	0.8	23	87*	100*
O=c1c2c3c(sc2nc(NCCO)n1CCc1ccccc1)CCCCC3	-3	0.8	21	70*	16
SMILES	G6PDH CS	Diaphorase act	Diaphorase inh	WT yeast gro inh	L major viab
c1ccc(CNc2ccc(CNc3ncn[nH]3)cc2)cc1	1	1	0	-15	64*
COc1ccc(Nc2nc(-c3cc4cccc(OC)c4oc3=O)cs2)cc1	-12	0.9	8	19	-5
COC(=O)c1ccc(Oc2nc(Nc3ccc(C)c(C)c3)nc(N(C)C)n2)cc1	1	0.8	15	31	74*
CCN(CC)CCn1c(=S)[nH]c2ccc(Br)cc2c1=O	4	0.9	15	9	10
CCc1ccc(CN(C)C(=O)CCc2nnc(CCc3cccc(OC)c3)o2)nc1	13	0.8	16	2	100*
COc1ccc(C(=O)N2CCOCC2)cc1S(=O)(=O)N1CCCc2ccccc21	8	1.1	-8	-11	0
COc1cc2[nH]c(=O)n3nc(-c4ccccc4)nc3c2cc1OC	4	0.8	23	-2	50*
O=C(NC(NC(=S)Nc1c(Cl)cccc1Cl)C(Cl)(Cl)Cl)OCc1ccccc1 (centres undefined)	6	0.9	14	38	98*
Cc1cc(NC(=O)c2cccc(S(=O)(=O)N3CCOCC3)c2)c2ccccc2n1	3	0.9	8	-2	5
CC1CC(N(C(=O)c2ccccc2Cl)c2ccccc2)c2ccccc2N1 (centres undefined)	5	0.8	18	67*	12
N#Cc1c(-c2ccccc2F)cc(-c2cccnc2)nc1N	8	0.8	17	-4	71*
